Data on six substances can be found in article PMC11589143 (Nature Communications, 2024).

In experiment [1] the target is FITC-conjugated H4R3me2a peptide. Kind of experiment: MST.
The test system of experiment [2] is HEK293T nuclear proteins (H4R3me2a interactors). Description: Proteome-wide photoaffinity capture, dimethyl labelling, LC-MS. The note with it: |log2 fold change| > 2, P < 0.05; vs peptide without pLeu. It counts as binding, Homo sapiens. The method in brief:
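HEK293T cells were lysed in RSB buffer and crude nuclei resuspended in crosslinking buffer (100 mM HEPES, 1.5 mM MgCl2, 150 mM KCl, pH 7.5). Nuclei received 100 µM biotinylated pLeu peptide in the dark, then 365 nm UV on ice. After washing and sonication, proteins were captured on streptavidin and washed stringently. Only proteins quantified in both replicates were kept, with two-tailed unpaired t-test P-values.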

For experiment [3], the system named is mutant Mina53 (D329A/D333A). Kind of experiment: Microscale thermophoresis, mutant Mina53. The settings on record: MST; D333A/D329A mutant vs WT; n=3 independent assays. In kind it is binding. An outline of the steps: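 His-tagged Mina53 was titrated from 3 nM to 0.1 mM against 25 nM FITC-labelled H4R3me2a peptide. Mixtures were incubated 15 min in 30 mM Hepes, 150 mM NaCl, pH 7.5, then loaded into glass capillaries for microscale thermophoresis. KD was fitted from the thermophoresis response.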
In general terms: Microscale thermophoresis detects binding through changes in fluorescence in a small temperature gradient.

In experiment [4] the test system is His-tagged WT Mina53. Kind of experiment: In vitro demethylation, dot blotting, WT Mina53. In kind it is biochemical. The note with it: 2 h at 37 °C, cofactors.
Experiment [5] has as its system inactive mutant (H179Y/D181G/H240Y) of Mina53. Description: In vitro demethylation, dot blotting, inactive mutant Mina53. In kind it is biochemical. The settings on record: 2 h at 37 °C, cofactors.
For experiment [6], the system named is WT Mina53. Description: LC-MS of in vitro demethylation products, WT Mina53. In kind it is biochemical. The note with it: high-resolution MS. The method in brief: (§1)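 Reaction mixtures were brought to 0.2% TFA and 2% acetonitrile (final) and desalted on C18 ZipTips (activated in 80% acetonitrile/0.1% TFA, equilibrated in 0.1% TFA). Separation was on an HSS T3 UPLC column with 0.1% formic acid in water versus acetonitrile/0.1% formic acid. Detection used positive-mode ESI TOF MS scanning 400-1500 m/z, and relative peptide abundance was compared.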

In experiment [7] the test system is catalytically inactive mutant Mina53. Description: LC-MS of in vitro demethylation products, mutant Mina53. It counts as biochemical. The note with it: high-resolution MS. An outline of the steps: as §1
The target of experiment [8] is Mina53 (Homo sapiens, UniProt Q8IUF8). Description: Formaldehyde release assay. The note with it: AAPT (modified NASH), ex 355 nm / em 470 nm. In kind it is biochemical. An outline of the steps: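 After the demethylation reaction, samples were TCA-precipitated and 1% Tris buffer was added. An equal volume of AAPT buffer was added to the supernatant and incubated 30 min at room temperature. Formaldehyde was quantified against a standard curve from serial dilutions of 37% formaldehyde. Km and kcat were fitted to the Michaelis-Menten equation.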
Chain of Mina53 (Q8IUF8 whole entry): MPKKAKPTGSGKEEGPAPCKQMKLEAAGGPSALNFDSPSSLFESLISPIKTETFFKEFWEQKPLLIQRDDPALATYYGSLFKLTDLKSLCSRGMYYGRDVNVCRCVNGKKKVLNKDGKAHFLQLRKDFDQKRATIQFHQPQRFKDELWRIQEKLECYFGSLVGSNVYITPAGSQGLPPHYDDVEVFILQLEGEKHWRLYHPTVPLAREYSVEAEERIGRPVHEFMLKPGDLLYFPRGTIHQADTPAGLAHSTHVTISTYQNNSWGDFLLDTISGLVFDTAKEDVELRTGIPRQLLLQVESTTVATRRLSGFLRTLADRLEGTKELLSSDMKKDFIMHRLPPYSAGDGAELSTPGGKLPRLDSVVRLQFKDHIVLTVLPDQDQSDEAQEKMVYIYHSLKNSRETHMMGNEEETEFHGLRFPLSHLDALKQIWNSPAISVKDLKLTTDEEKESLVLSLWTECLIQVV

In experiment [9] the test system is His-tagged Mina53. Kind of experiment: Pulldown of synthetic H4R3 peptides with purified His-tagged Mina53. It counts as binding. The note with it: H4R3 peptides with different R3 modifications.

For orientation: Kd means the equilibrium constant for the complex coming apart. The low end stands for a tighter complex, the high end for a looser complex.

Chain of His-tagged Mina53 (Myc-induced nuclear antigen 53), wild type (Q8IUF8 whole entry): as above

The substance “His-tagged Mina53 (Myc-induced nuclear antigen 53), wild type (from UniProt Q8IUF8 1-465) (enzyme)” returned a Kd in experiment [1] of 27.6 µM.

“pLeuGRme2aGKGGKGLGKGGAKKbio-NH2 [H4R3me2a-pLeu-biotin]”: the “Enrichment of SND1, SMNDC1 and PRMT1 in pLeu-containing peptide sample” value in experiment [2] was “enriched”.

Regarding “SGR(Me2a)GKGGKGLGKGGAKRHRKVGGK(Biotin) [H4R3me2a]”, the “Binding affinity of mutant Mina53” value in [3] is “drastic loss of binding”. Also, the “Dot-blot signal change with WT Mina53” value in experiment [4] is on record as “drastically decreased”. For the same substance, the “Dot-blot signal change with mutant Mina53” value in experiment [5] is listed as “not mutant Mina53”. The “Peptide peak shift (to mono-methylated peptide)” value in experiment [6] (WT Mina53) was 14 Da. Further, the “Peptide peak shift with mutant Mina53” value in experiment [7] is recorded as “not mutant Mina53”. The “turn-over rate (kcat)” value in experiment [8] was determined as 0.37 ± 0.08 s⁻¹.

As for “SGR(Me1)GKGGKGLGKGGAKRHRKVGGK(Biotin) [H4R3me1]”, the “Dot-blot signal change with WT Mina53” value in [4] was “drastically decreased”. In addition, the “Dot-blot signal change with mutant Mina53” value in [5] is “not mutant Mina53”. Also, the “Appearance of non-methylated peptide” value in [6] (H4R3me1 peptide as substrate) is recorded as “modest non-methylated peptide appearance”.

Consider “SGR(Me2s)GKGGKGLGKGGAKRHRKVGGK(Biotin) [H4R3me2s]”, for which the “Amount of peptide pulled down by Mina53” value in [9] is recorded as “in the smallest amount”.

As to APATGGV-Kme3-KPHRYRP(Biotin) [H3K36me3], the “Dot-blot signal change with WT Mina53” value in experiment [4] is given as “modestly decreased”. Moreover, the “Dot-blot signal change with mutant Mina53” value in [5] is reported as “not mutant Mina53”.
